Source: PubChem
TIM10 inh – inhibits growth of TIM10 yeast strain | hit rate 1.4% among 330,000 | inhibition, % at 10 µM | S. cerevisiae TIM10 strain growth, BacTiter-Glo luminescence, 24 h;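 active = inhibition of 40% or more at the single tested concentration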;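 also: wild-type TIM10 isogenic control strain grown at permissive 25 °C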
CHOP UPR activ – activators of apoptotic arm of unfolded protein response (CHOP). CHO-CHOP luciferase reporter, UPR activation, luminescence; percent of tunicamycin response over DMSO baseline. activation, % at 10 µM. hit rate 0.34% among 330,000;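 active = at 10 µM dose, activation of 40% or more, normalized to positive control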;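 also: 100% = tunicamycin at 10 µg/mL and 0% = DMSO alone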
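measured by = luciferase luminescence | assay system = CHO-CHOP cells, stable luciferase reporter of PERK-eIF2a-CHOP signalling | amount = 500 reporter cells seeded per well | timing = 6 h compound exposure at 37 °C after overnight seeding | controls = positive tunicamycin 10 µg/mL, negative DMSO alone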
tim10-1 inh – tim10-1 yeast growth inhibition; S. cerevisiae tim10-1 ts strain growth, BacTiter-Glo, 24 h; inhibition, % at 20 µM; hit rate 2.2% among 330,000; AID 463190;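 active = inhibition of at least 40%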;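 also: mutant grown at 25 °C; 0% = DMSO wells with yeast and 100% = wells holding no yeast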
UPR XBP1 act – activators of adaptive arm of unfolded protein response (XBP1) | hit rate 0.33% among 330,000 | CHO-XBP1 luciferase reporter, IRE1-XBP1 UPR activation, luminescence; percent of tunicamycin response, DMSO as zero | activation, % at 20 µM;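 active = versus positive control, 20 µM dose yields 30% or more activation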;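 also: 100% = tunicamycin at 10 µg/mL and 0% = DMSO only wells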
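Material: CHO cell line with stable XBP1 luciferase reporter; buffer or medium: F12 medium containing 10% fetal bovine serum; compound: single point, 20 µM final compound, 1% DMSO; incubation: 6 h treatment, 37 °C; measured by: glow luminescence from Steady-Glo reagent; evaluation: activation, % of tunicamycin; control set: tunicamycin high, DMSO low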
tim23-1 inh – tim23-1 yeast growth inhibition. S. cerevisiae tim23-1 growth, BacTiter-Glo luminescence, 24 h. AID 463212. hit rate 1.3% among 330,000. inhibition, % at 20 µM;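 active = growth inhibition of the mutant yeast at or above 50%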;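 also: temperature-sensitive mutant grown at 25 °C; plate controls were DMSO-treated mutant yeast for no effect and medium wells lacking yeast for full effect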
tim10-1 confirm – tim10-1 yeast growth inhibition, confirmed. S. cerevisiae tim10-1 ts strain growth, BacTiter-Glo, 24 h. AID 463213. shares compounds with tim10-1 inh. inhibition, % at 20 µM. hit rate 56% among 7,400;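 active = inhibition of yeast growth at or above a set limit in either of two repeat tests at 20 µM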;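 also: tim10-1 mutant grown at permissive 25 °C to find synthetic lethal compounds; 0% = DMSO yeast wells and 100% = medium wells without yeast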
* = called active by the depositor; / = not tested or not shown. Compounds with a hit are over-represented: about 3.9% of the library has one in this group of screens.

SMILES | TIM10 inh | CHOP UPR activ | tim10-1 inh | UPR XBP1 act | tim23-1 inh | tim10-1 confirm
CCc1ccc(/C=C2/C(=O)N(C)C(=S)N2CC(=O)OC)s1 | 39.1 | -1.4 | 42.7* | -1.3 | 46.0 | 44.2*
O=C(c1cc(COc2ccc(F)cc2Cl)on1)N1CCSCC1 | 20.7 | 4.7 | 24.4 | 2.5 | 31.5 | /
O=C1/C(=C/c2ccccc2)CCC1C1CCCC1 (stereo not drawn) | 12.0 | 7.5 | 15.7 | 0.1 | 17.0 | /
COc1ccc(C2CC(c3cccs3)=NN2C(=O)CSC2=NN3CCCC(=O)N=C3S2)cc1 (stereo not drawn) | 23.8 | -0.9 | 41.4* | 1.2 | 42.6 | 22.9
CCOc1ccc(OCC(O)CNC2CCN(Cc3ccccc3)CC2)cc1 (stereo not drawn) | -40.6 | -0.8 | -23.9 | -3.8 | -17.1 | /
CCCCn1nc(C(=O)Nc2ccc(-n3cnnn3)cc2)c2ccccc2c1=O | 0.2 | 4.9 | -0.8 | 1.4 | -9.3 | /
O=C(Cc1ccc(S(=O)(=O)N2CCOCC2)s1)Nc1cc(Cl)ccc1Cl | 22.8 | -0.3 | 44.3* | -0.7 | 34.3 | 35.6*
CCn1c(=O)n(CC)c2cc(N3CCCC3)c(NC(=O)c3ccc(C)cc3)cc21 | -8.8 | 9.4 | 42.2* | 4.0 | 31.7 | -15.4
O=C(c1ccc2ncsc2c1)N1CCN(c2cccc(C(F)(F)F)c2)CC1 | 38.4 | 1.0 | 57.6* | 0.1 | 49.8 | 39.5*
CSc1ccccc1OCc1cc(C(=O)N2CCC(Oc3cccnc3)CC2)no1 | 39.8 | 0.5 | 43.3* | -3.5 | 39.4 | 36.9*
CCOC(=O)c1ccc(N2C(=O)C3C(C2=O)C(C(=O)c2ccc(Cl)cc2)N2CCCC32)cc1 (stereo not drawn) | 32.0 | 0.8 | 42.0* | -1.0 | 26.4 | 29.3*
Cc1nc2ccccc2c(=O)n1/N=C/c1ccccn1 | -1.3 | -0.1 | 10.8 | 0.6 | 9.6 | /
O=C(CSc1nnc(SCc2ccccc2)s1)NNC(=S)Nc1ccccc1 | 38.0 | -1.2 | 45.5* | 0.4 | 33.2 | 27.7
C/C(=N\NC(=S)NC(C)C)c1ccccc1OC(F)F | 24.6 | -2.0 | 41.5* | 0.5 | 25.8 | 30.3*
COc1ccc(CN(CC2CCCO2)C(=O)c2cc3sccc3n2C)c(OC)c1 (stereo not drawn) | 31.6 | -1.4 | 45.3* | 1.0 | 21.7 | 29.4
COc1ccc(/C=C/C2=CC(C)(C)NC(=S)N2)cc1OC | 16.3 | 0.5 | 10.6 | -1.5 | -19.7 | /
CCCCSCCCNC(=O)Nc1ccc(C)c(C)c1 | 1.3 | 2.0 | 46.8* | 0.1 | 31.3 | 15.3
Fc1cc(F)c(F)c(SCn2cc(Br)cn2)c1F | -1.8 | 0.9 | -2.1 | -1.4 | 5.2 | /
Nc1ccc(CCn2ccnc2)cc1 | -5.3 | 0.0 | -15.9 | -2.1 | -24.3 | /
COc1ccc(-n2cnnc2SCC(=O)c2cc(C)n(Cc3cccs3)c2C)cc1 | 25.4 | 1.2 | 44.2* | 0.1 | 20.6 | 23.2
O=C(N/C(=C/c1ccc(Br)cc1)C(=O)N1CCCC1)c1cccs1 | 23.3 | -2.3 | 46.0* | -2.4 | 33.9 | 23.9
CC(=O)C1=C(c2ccccc2)OC(N)=C(C#N)C1c1ccccc1C (stereo not drawn) | 15.4 | -1.6 | 44.9* | 0.6 | 21.8 | 19.5
COc1ccc(OC)c(-c2cc(C(=O)N3CCc4ccccc4C3)no2)c1 | 22.8 | -1.5 | 41.0* | 2.9 | 38.4 | 26.8
CC(C)c1ccc(/C=C2\SC(=O)N(CC(=O)NCCCn3ccnc3)C2=O)cc1 | 4.3 | 1.7 | -53.1 | -0.5 | -17.8 | /
COc1ccc(/C=C/C(=O)c2ccccc2)cc1COc1ccc(F)cc1 | 20.4 | 1.2 | 28.9 | 0.9 | 31.7 | /
SMILES | TIM10 inh | CHOP UPR activ | tim10-1 inh | UPR XBP1 act | tim23-1 inh | tim10-1 confirm
CN(CC(=O)Nc1cccc(F)c1)C(=O)c1cc(S(=O)(=O)N2CCN(c3ccccc3)CC2)ccc1Cl | 9.0 | 3.7 | 5.8 | -2.1 | 3.5 | /
CS(=O)(=O)Nc1nc2n(n1)C(c1ccccc1)CC(c1ccccc1)N2 (stereo not drawn) | -9.4 | 1.2 | -0.2 | -3.9 | -2.8 | /
O=[N+]([O-])c1cc(/C=N/O)ccc1SCc1ccccc1Cl | 35.3 | 0.2 | 46.6* | 5.6 | 16.1 | 22.2
N#CCCN(C(=O)COC(=O)CCNS(=O)(=O)c1ccccc1)c1ccccc1 | 2.2 | -0.6 | 0.7 | -0.7 | -4.2 | /
O=C(NC1CCCCC1)c1cc(S(=O)(=O)N2CCCCC2)ccc1N1CCOCC1 | -0.5 | 0.6 | -11.3 | -1.4 | 2.0 | /
COc1ccc(-c2oc3ncnc(NCCN4CCOCC4)c3c2-c2ccc(OC)cc2)cc1 | 37.6 | 4.3 | 47.9* | 9.4 | 39.0 | 28.8*
CC(C)c1cc(-c2n[nH]c(=S)n2Cc2ccccc2)cs1 | 28.6 | -1.8 | 46.6* | -0.8 | 35.0 | 27.0
O=C(OCn1nnc2ccccc2c1=O)c1ccc(S(=O)(=O)N2CCOCC2)cc1 | 6.9 | -0.6 | 18.8 | 0.1 | 13.8 | /
Cc1cc(NCCCN)nc(-c2ccccc2O)n1 | 3.3 | -1.7 | 23.2 | -0.7 | 0.4 | /
CC(=O)N1c2c(cc(Br)cc2S(=O)(=O)NCc2cccnc2)CC1C (stereo not drawn) | 7.3 | -0.1 | 29.5 | 2.2 | 14.2 | /
CC(=O)[C@H]1[C@H](C#N)C[C@H]2[C@@H]3CC=C4C[C@@H](O)CC[C@]4(C)[C@H]3CC[C@@]21C | 35.8 | 1.0 | 40.6* | -6.2 | 38.6 | 33.9*
CN(CCOc1ccccc1)C(=O)C1CCC(=O)N(CCCN2CCCC2=O)C1 (stereo not drawn) | 5.1 | -0.4 | 4.2 | -4.4 | -5.9 | /
Cc1cccc(N2CCN(C(=O)CCC(=O)N3Cc4ccccc4Oc4ncccc43)CC2)c1C | -11.7 | 2.0 | 53.6* | -9.2 | 26.2 | -20.0
O=C(CCc1nc2ccccc2c(=O)[nH]1)N1CCCc2ccccc21 | -1.6 | 2.3 | 1.9 | -3.6 | 7.5 | /
O=C(NCCC1=CCCCC1)C1CCCN(c2nc3ccccc3o2)C1 (stereo not drawn) | 14.0 | -2.1 | 49.3* | -1.2 | 34.9 | 34.6*
O=C(COC(=O)/C=C/c1cccc(C(F)(F)F)c1)NC1CCCCCC1 | 3.0 | -1.0 | 0.3 | -0.5 | 0.6 | /
CCN(CC)CCCNC(=O)c1[nH]c2ccccc2c1Sc1ccc(Cl)cc1 | 15.4 | 0.3 | 31.0 | 1.4 | 38.8 | /
Nc1ncnc2c1ncn2C1O[C@H](CO)[C@@H](O)[C@@H]1O (stereo partly drawn) | -13.1 | -0.5 | -18.5 | -8.1 | -17.4 | /
CC(C)(C)c1ccc(OCc2ccc(C(=O)Nc3cccnc3)o2)cc1 | 22.0 | -0.6 | 19.4 | -11.1 | 6.4 | /
